{"data": "Experimental data of several laboratories", "JAK3": "Tyrosine-protein kinase JAK3 (JAK3, Homo sapiens, UniProt P52333)", "MET": "Hepatocyte growth factor receptor (MET, Homo sapiens, UniProt P08581)", "CSF1R": "Macrophage colony-stimulating factor 1 receptor (CSF1R, Homo sapiens, UniProt P07333)", "IDE": "Insulin-degrading enzyme (IDE, Homo sapiens, UniProt P14735)", "note": "Protocols differ between the studies behind these lines."}
{"SMILES": "Oc1c2ccccc2c2c3c(cccc13)N=N2", "target": "JAK3", "test": "enzyme activity, inhibitor", "IC50 [nM]": 344}
{"SMILES": "Cc1cc(Oc2ccc(NC(=O)c3sc(-c4ccccn4)nc3C)cc2F)c2nncn2n1", "target": "MET", "test": "enzyme activity, inhibitor, mobility shift", "IC50 [nM]": 900}
{"SMILES": "CCOC(=O)c1cnc2[nH]ccc2c1N[C@@H]1CCCN(C(=O)CC#N)C1", "target": "JAK3", "test": "enzyme activity, inhibitor", "IC50 [nM]": 3.6}
{"SMILES": "Cc1cnc(-c2ccc(-c3ccc(NC(=O)Nc4c(F)cc(F)cc4F)cc3F)c3c2C(=O)NC3)[nH]1", "target": "Myosin-IIIa (MYO3A, Homo sapiens, UniProt Q8NEV4)", "test": "enzyme activity, inhibitor", "IC50 [nM]": 8.2}
{"SMILES": "Cc1ccc(C(=O)Nc2ccc(Oc3cc4cnn(C)c4cc3-c3cn[nH]c3)c(F)c2)c(=O)n1-c1ccc(F)cc1", "target": "CSF1R", "test": "phosphorylation in cells, inhibitor, western blot", "IC50 [nM]": 300}
{"SMILES": "CC(C)C[C@H](NC(=O)[C@H](Cc1ccccc1)NC(=O)[C@H](Cc1ccc(O)cc1)NC(=O)CNC(=O)[C@H](CCCNC(=N)N)NC(=O)[C@H](CO)NC(=O)[C@H](CCC(N)=O)NC(=O)[C@H](CO)NC(=O)[C@H](C)NC(=O)[C@H](Cc1ccccc1)NC(=O)[C@@H]1CCCN1C(=O)[C@H](CO)NC(=O)[C@H](CCC(N)=O)NC(=O)[C@H](Cc1ccccc1)NC(=O)[C@H](CCC(=O)O)NC(=O)[C@H](CCC(=O)O)NC(=O)[C@H](CC(=O)O)NC(=O)[C@@H](NC(=O)[C@H](CCCNC(=N)N)NC(=O)[C@@H](N)Cc1ccccc1)C(C)C)C(=O)N[C@@H](Cc1ccccc1)C(=O)N[C@@H](CCCNC(=N)N)C(=O)N1CCC[C@H]1C(=O)N[C@@H](CCCNC(=N)N)C(=O)N[C@@H](CC(N)=O)C(N)=O", "target": "Neuromedin-U receptor 2 (NMUR2, Homo sapiens, UniProt Q9GZQ4)", "test": "ligand displacement, radioligand", "conditions": "cell membranes", "IC50 [nM]": 0.22}
{"SMILES": "O=C(Nc1ccccc1)c1cc([N+](=O)[O-])ccc1Cl", "target": "Peroxisome proliferator-activated receptor alpha (PPARA, Homo sapiens, UniProt Q07869)", "test": "ligand displacement, TR-FRET", "IC50 [nM]": 26}
{"SMILES": "FC(F)(F)c1cccc(-c2nnc(S)o2)c1", "target": "P2X purinoceptor 7 (P2RX7, Homo sapiens, UniProt Q99572)", "test": "calcium signal, antagonist", "IC50 [nM]": 1500}
{"SMILES": "CNC(=O)c1cc2c(Oc3ccc(NC(=O)C4(C(=O)Nc5ccc(F)cc5)CC4)cc3)ccnc2cc1OC", "target": "CSF1R", "test": "enzyme activity, inhibitor, radiometric", "IC50 [nM]": 11}
{"SMILES": "O=C(O)[C@H](Cc1ccc2ccccc2c1)NC(=O)C1(c2ccc3ccccc3c2)CCN(S(=O)(=O)c2ccccc2)CC1", "target": "Gag-Pol polyprotein, integrase (gag-pol, Human immunodeficiency virus 1, UniProt P12497)", "test": "enzyme activity, inhibitor, TR-FRET", "IC50 [nM]": 54700}
{"SMILES": "COC(=O)[C@H](Cc1c[nH]cn1)NC(=O)CN(CC(=O)NO)Cc1ccccc1", "target": "IDE", "test": "enzyme activity, inhibitor, fluorescence", "IC50 [nM]": 3200}
{"SMILES": "COc1ccc2c(Oc3ccc4c(C(=O)Nc5ccccc5N)cccc4c3)ccnc2c1", "target": "MET", "test": "enzyme activity, inhibitor", "IC50 [nM]": "> 500"}
{"SMILES": "COC(=O)[C@H](Cc1c[nH]cn1)NC(=O)CN(CCCc1ccccc1)CC(=O)O", "target": "IDE", "test": "enzyme activity, inhibitor, fluorescence", "IC50 [nM]": 1000}
{"SMILES": "Cc1cc(Oc2ccc(NC(=O)c3cc(-c4cccs4)no3)cc2F)c2nncn2n1", "target": "MET", "test": "enzyme activity, inhibitor, mobility shift", "IC50 [nM]": 540}
{"SMILES": "COC(=O)[C@H](Cc1c[nH]cn1)NC(=O)CN(CC(=O)O)Cc1ccc(C(F)(F)F)cc1", "target": "IDE", "test": "enzyme activity, inhibitor, fluorescence", "IC50 [nM]": 2000}
{"SMILES": "CC(C)n1nc(-c2ccc3c(c2)sc2ccccc23)c2c(N)ncnc21", "target": "Calmodulin-domain protein kinase 1, putative (Cryptosporidium parvum, UniProt A3FQ16)", "test": "enzyme activity, inhibitor", "IC50 [nM]": "> 3000"}
{"SMILES": "CN(C)C(=O)[C@H](Cc1c[nH]cn1)NC(=O)CN(CC(=O)O)Cc1ccccc1", "target": "IDE", "test": "enzyme activity, inhibitor, fluorescence", "IC50 [nM]": 6900}
{"SMILES": "CC(C(=O)O)c1cccc(C(=O)c2ccccc2)c1 (stereo not drawn)", "target": "Prostaglandin G/H synthase 2 (Ptgs2, Mus musculus, UniProt Q05769)", "test": "enzyme activity, inhibitor", "IC50 [nM]": 720}
